Data set [1] deals with Tryptophan 2,3-dioxygenase (Mus musculus, UniProt P48776). Kind of data set: Inhibition of mouse TDO in P815 clone 12 cells by HPLC analysis. The data set is classed as cell-based.
For data set [2], the target named is Tryptophan 2,3-dioxygenase (Homo sapiens, UniProt P48775). Kind of data set: Inhibition of human TDO transfected in mouse P815B clone 19 cells by HPLC analysis. The data set is classed as cell-based.
In data set [3] the target is T1, Indoleamine 2,3-dioxygenase 1 (Homo sapiens, UniProt P14902). Kind of data set: Inhibition of human IDO1 transfected in HEK293 clone 6 cells by HPLC analysis. The data set is classed as cell-based.
Target sequence in this assay (P14902 whole entry, looked up): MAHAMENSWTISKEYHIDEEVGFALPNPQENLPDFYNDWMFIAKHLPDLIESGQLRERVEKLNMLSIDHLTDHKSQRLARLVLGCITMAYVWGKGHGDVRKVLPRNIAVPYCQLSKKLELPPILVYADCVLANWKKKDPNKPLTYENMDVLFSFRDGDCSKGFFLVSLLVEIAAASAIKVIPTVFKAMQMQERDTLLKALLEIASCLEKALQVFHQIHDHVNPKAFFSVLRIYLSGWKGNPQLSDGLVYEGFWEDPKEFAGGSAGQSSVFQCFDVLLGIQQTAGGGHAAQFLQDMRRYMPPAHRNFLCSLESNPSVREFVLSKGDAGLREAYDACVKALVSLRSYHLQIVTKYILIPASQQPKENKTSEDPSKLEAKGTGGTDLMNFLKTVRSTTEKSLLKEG
The subject of a further data set is HepG2. As to the kind of experiment: Cytotoxicity against human HepG2 cells after 24 hrs by MTS-PMS assay. It counts as functional. The note with it: HepG2, 24 h, read-out: LD50 (the source's name). The procedure, abridged: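 Hep G2 cells (2 × 10⁴ per well) in IMDM with 10% FCS exposed to compound titrated 0.001–100 μM for 24 h at 37 °C; living cells counted by MTS/PMS assay; LD₅₀ reported as mean of at least two independent assays with standard deviation.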

The nature of another data set: physchem. Conditions: pH 2.
For data set [4], the target named is T1, Indoleamine 2,3-dioxygenase 1. Kind of data set: Inhibition of human IDO1 transfected in mouse P815B clone-6 cells by HPLC analysis. It counts as cell-based.
Target sequence in this assay (P14902 whole entry): as the sequence (P14902 whole entry, looked up) above
Data set [5] has the same target. As to the kind of experiment: Inhibition of human recombinant N-terminal His-tagged IDO1 (Ala2 to Gly403) overexpressed in Escherichia coli BL21 at pH 6.5 after 60 mins by HPLC analysis.
Target sequence in this assay (P14902 whole entry): as the sequence (P14902 whole entry, looked up) above
The target of data set [6] is Indoleamine 2,3-dioxygenase 1 (Mus musculus, UniProt P28776). Kind of data set: Inhibition of mouse IDO1 in P815 clone 6 cells by HPLC analysis. The data set is classed as cell-based. The procedure, abridged:
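Murine mastocytoma P815 stably transfected cells were used: P815-mIDO1 clone 6 for mouse IDO1 and P815B-hIDO1 clone 6 for human IDO1. Cells with inhibitor were incubated at 37 °C until under 50% of tryptophan was consumed, as tracked in control wells by pDMAB absorbance at 480 nm. Supernatant was TCA-precipitated, and tryptophan and kynurenine were quantified by C18 HPLC. Values are the mean of ≥2 independent assays.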

A short description of data set [7]: Dissociation constant, pKa of the compound at pH 11 to 12 by spectrophotometric analysis. The data set is classed as physicochemical.
Data set [8] addresses T1, Indoleamine 2,3-dioxygenase 1. The note with it: at 1 mM.
Target sequence in this assay (P14902 whole entry, looked up): as above

SMILES strings stand for the structures. The source made the active and inactive calls. The rule behind the calls is not given here. Some results are limits rather than exact numbers.

Sequence of Tryptophan 2,3-dioxygenase (Homo sapiens, UniProt P48775) (P48775 whole entry): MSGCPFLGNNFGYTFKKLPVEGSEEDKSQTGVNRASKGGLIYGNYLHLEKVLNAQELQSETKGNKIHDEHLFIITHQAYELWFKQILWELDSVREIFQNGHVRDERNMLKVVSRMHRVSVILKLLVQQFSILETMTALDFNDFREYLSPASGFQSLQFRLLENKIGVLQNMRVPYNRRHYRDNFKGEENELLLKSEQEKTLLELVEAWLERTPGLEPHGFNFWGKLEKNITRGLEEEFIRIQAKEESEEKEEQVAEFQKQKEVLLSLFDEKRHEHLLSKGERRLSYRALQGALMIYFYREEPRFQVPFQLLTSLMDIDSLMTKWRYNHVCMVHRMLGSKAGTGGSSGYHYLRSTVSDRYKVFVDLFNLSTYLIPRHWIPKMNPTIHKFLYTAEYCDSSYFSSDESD
Sequence of Tryptophan 2,3-dioxygenase (Mus musculus, UniProt P48776) (P48776 whole entry): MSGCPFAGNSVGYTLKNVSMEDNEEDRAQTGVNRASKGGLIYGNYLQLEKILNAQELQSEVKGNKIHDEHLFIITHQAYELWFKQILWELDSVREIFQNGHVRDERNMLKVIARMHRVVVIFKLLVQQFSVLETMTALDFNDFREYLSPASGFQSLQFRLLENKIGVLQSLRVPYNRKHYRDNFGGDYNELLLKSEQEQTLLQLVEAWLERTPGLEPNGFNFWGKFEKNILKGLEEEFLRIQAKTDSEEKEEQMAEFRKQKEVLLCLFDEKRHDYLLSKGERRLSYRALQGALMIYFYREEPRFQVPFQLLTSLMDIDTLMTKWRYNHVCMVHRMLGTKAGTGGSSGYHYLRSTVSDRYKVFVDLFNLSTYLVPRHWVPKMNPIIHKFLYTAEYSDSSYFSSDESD
Sequence of Indoleamine 2,3-dioxygenase 1 (Mus musculus, UniProt P28776) (P28776 whole entry): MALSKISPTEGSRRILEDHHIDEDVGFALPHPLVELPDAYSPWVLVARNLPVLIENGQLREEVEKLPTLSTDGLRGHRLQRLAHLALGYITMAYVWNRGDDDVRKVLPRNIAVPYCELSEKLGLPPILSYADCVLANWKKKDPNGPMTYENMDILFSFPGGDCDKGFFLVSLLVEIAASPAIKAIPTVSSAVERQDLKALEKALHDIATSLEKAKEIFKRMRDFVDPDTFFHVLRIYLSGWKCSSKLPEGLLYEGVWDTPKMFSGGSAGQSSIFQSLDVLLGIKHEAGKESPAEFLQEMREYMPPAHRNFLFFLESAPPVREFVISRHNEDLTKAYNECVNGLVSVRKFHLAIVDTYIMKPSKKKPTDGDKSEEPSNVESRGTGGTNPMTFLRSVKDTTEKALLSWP

With `Clc1ccc(Cl)c(-c2c[nH]nn2)c1`, the IC50 was > 100 µM in data set [1]; > 100 µM in [2]; 34 µM in [4]; 6.4 µM in [5]; 0.15 µM in data set [6]. For the same molecule, in data set [3], the inhibition entry is “Active”. The CC50 in the data set with HepG2 was > 100 µM. The molecule also registered a pKa in the data set “physchem” of 8.17.

`Clc1ccccc1-c1c[nH]nn1`: the IC50 is > 100 µM in data set [1]; > 100 µM in data set [2]; > 100 µM in data set [4]; 32 µM in [5]; 1.5 µM in data set [6]. This molecule gave a pKa in the data set “physchem” of 8.5.

On to `c1ccc(-c2cnn[nH]2)cc1`, for which the IC50 in [1] is > 100 µM; in [2] it was > 100 µM; in [6] it was 0.18 µM. Further, the pKa in data set [7] was found to be 0.4; in the data set “physchem”, 8.62. Moreover, in data set [3], the inhibition entry is “Active”. Besides, the CC50 with HepG2 is > 100 µM.

As for `Clc1cccc(-c2c[nH]nn2)c1Cl`, the IC50 in [1] was > 100 µM; in data set [2], > 100 µM; in [4], > 100 µM; in data set [5] it was 23 µM; in data set [6], 1.7 µM. In addition, in data set [3], the inhibition entry is “Active”. Besides, in the data set with HepG2, the CC50 was > 100 µM. Moreover, the pKa in “physchem” worked out at 8.06.

As for `c1c[nH]cn1` [IMIDAZOLE], the pKa in “physchem” was 14.5.

Regarding `Fc1cc(-c2c[nH]nn2)ccn1`, the IC50 in data set [1] is > 100 µM; in [2] it was > 100 µM; in [4], 7 µM; in [5], 7.4 µM; in data set [6], 0.12 µM. In addition, in [3], the inhibition result is “Active”. In addition, the CC50 in the data set on HepG2 was > 100 µM. The pKa in the data set “physchem” was 7.59.

With `c1ccc(-c2c[nH]cn2)cc1`, the pKa in [7] worked out at 6.1; in the data set “physchem”, 13.4.

As for `Fc1cccc(-c2c[nH]nn2)c1`, the IC50 in data set [1] was > 100 µM; in data set [2], > 100 µM; in [4], > 100 µM; in [5] it was 47 µM; in [6], 1.1 µM. For the same molecule, the inhibition entry in data set [3] is “Active”. For the same molecule, in the data set with HepG2, the CC50 is > 100 µM. The molecule further showed a pKa in the data set “physchem” of 8.38.

`Clc1cc(-c2c[nH]nn2)ccn1`: the IC50 is > 100 µM in data set [1]; > 100 µM in data set [2]; 3.5 µM in [4]; 2.8 µM in data set [5]; 0.06 µM in data set [6]. Further, the inhibition result in data set [3] was “Active”. In addition, in the data set with HepG2, the CC50 is > 100 µM. The pKa in “physchem” amounted to 7.6.

In the case of `c1ccc(-c2nnn[nH]2)cc1`, the inhibition result in data set [8] is “inactive”. The pKa in the data set “physchem” is 4.53.

As for `COc1ccccc1-c1c[nH]nn1`, the IC50 was > 100 µM in [1], > 100 µM in data set [2], > 100 µM in data set [4] and 20 µM in data set [6]. Also, the inhibition result in data set [3] is “Active”. The CC50 in the data set with HepG2 is > 100 µM. Besides, the inhibition result in data set [8] is “inactive”. The molecule also registered a pKa in the data set “physchem” of 8.99.

Regarding `c1c[nH]nn1`, the pKa in data set [7] worked out at 1.17; in “physchem”, 9.26.

`c1cc(-c2cnn[nH]2)ccn1` had a pKa in the data set “physchem” of 7.85. The half-inhibitory concentration (IC50) in [5] was found to be 85 µM.

The molecule `c1nnn[nH]1` [TETRAZOLE] showed a pKa in “physchem” of 4.79.

On to `c1nc[nH]n1` [1,2,4-TRIAZOLE], for which the pKa in [7] amounted to 2.19; in the data set “physchem” it was 10.3.

For the molecule `Clc1cccc(-c2c[nH]nn2)c1`, the IC50 in data set [1] was > 100 µM; in [2], > 100 µM; in data set [4], 0.62 µM; in data set [5], 1.2 µM; in data set [6] it was 0.02 µM. For the same molecule, the inhibition result in data set [3] was “Active”. Besides, the CC50 in the data set on HepG2 was > 100 µM. This molecule registered a pKa in “physchem” of 8.32.

In the case of `Oc1cccc(-c2c[nH]nn2)c1`, the IC50 in [1] was > 100 µM; in data set [2], > 100 µM; in [4] it was > 100 µM; in data set [5] it was 310 µM; in data set [6], 1.3 µM. Besides, in data set [3], the inhibition result is “Active”. The CC50 with HepG2 was > 100 µM.

As for `Clc1ccc(-c2c[nH]nn2)cc1`, the pKa in “physchem” is 8.46. The IC50 in [5] came to 530 µM.

`c1cncc(-c2c[nH]nn2)c1` returned a pKa in “physchem” of 8.14. In addition, the IC50 in data set [5] was determined as 1000 µM.

Consider `c1ccc(-c2nc[nH]n2)cc1`, for which the figures for the pKa (in data set [7]; in “physchem”) were 2.05 and 9.29, respectively. For the same molecule, in data set [8], the inhibition result was “inactive”.

In the case of `Cc1[nH]nnc1-c1ccccc1`, the inhibition result in data set [8] is “inactive”. The pKa in the data set “physchem” worked out at 9.11.

`FC(F)(F)c1ccccc1-c1c[nH]nn1`: the half-inhibitory concentration (IC50) in data set [1] is > 100 µM; in data set [2], > 100 µM; in data set [4], > 100 µM; in data set [5], 650 µM; in [6], 20 µM. Further, in data set [3], the inhibition result was “Active”. The CC50 in the data set on HepG2 is > 100 µM.

Values taken from ChEMBL document CHEMBL2146377, “Rational design of 4-aryl-1,2,3-triazoles for indoleamine 2,3-dioxygenase 1 inhibition” (J Med Chem, 2012).
